Wnt act = activators of Wnt/beta-catenin signaling; Wnt/beta-catenin reporter cell assay, activator, plate reader; activation, % at 9.35 µM; actives 1.2% (n = 300,000); AID 743398; in the data active means activation above about 30%, passing the limit was not always enough; inconclusive means no clear call, values can overlap the other calls;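 further: 0% = neutral control wells and 100% = positive control wells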
MITF TRPM1 HTS = MITF TRPM1 promoter activation in melanoma cells; activation, % at 12.5 µM; SK-MEL-5 TRPM1-promoter luciferase, 24 h; % of positive control, neutral wells = 0; actives 0.75% (n = 300,000);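 active means mean activation of at least 80% with every replicate also reaching 80%; inconclusive means mean reaches 80% but some replicate falls short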;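 further: 0% = neutral control wells and 100% = parthenolide positive control wells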
esBAF inh = inhibitors of esBAF chromatin remodeling in mouse ES cells; Bmi1-luciferase knock-in reporter, 24 h; 100% = twice the neutral-well signal; reporter increase, % at 12.5 µM; actives 2% (n = 350,000); in the data active means activation above about 40%; inconclusive means no clear call, values can overlap the other calls;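 further: 0% = median of the plate's neutral control wells and 100% = double that signal; a rise in the Bmi1 reporter signal indicates esBAF inhibition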
NSD2 HMT inh = NSD2 (human) methyltransferase inhibition | actives 0.54% (n = 310,000) | NSD2 peptide methylation, AlphaScreen, 120 min | inhibition, % at 12.5 µM | O96028; in the data active means inhibition above about 50%
Target sequence (O96028 whole entry, looked up): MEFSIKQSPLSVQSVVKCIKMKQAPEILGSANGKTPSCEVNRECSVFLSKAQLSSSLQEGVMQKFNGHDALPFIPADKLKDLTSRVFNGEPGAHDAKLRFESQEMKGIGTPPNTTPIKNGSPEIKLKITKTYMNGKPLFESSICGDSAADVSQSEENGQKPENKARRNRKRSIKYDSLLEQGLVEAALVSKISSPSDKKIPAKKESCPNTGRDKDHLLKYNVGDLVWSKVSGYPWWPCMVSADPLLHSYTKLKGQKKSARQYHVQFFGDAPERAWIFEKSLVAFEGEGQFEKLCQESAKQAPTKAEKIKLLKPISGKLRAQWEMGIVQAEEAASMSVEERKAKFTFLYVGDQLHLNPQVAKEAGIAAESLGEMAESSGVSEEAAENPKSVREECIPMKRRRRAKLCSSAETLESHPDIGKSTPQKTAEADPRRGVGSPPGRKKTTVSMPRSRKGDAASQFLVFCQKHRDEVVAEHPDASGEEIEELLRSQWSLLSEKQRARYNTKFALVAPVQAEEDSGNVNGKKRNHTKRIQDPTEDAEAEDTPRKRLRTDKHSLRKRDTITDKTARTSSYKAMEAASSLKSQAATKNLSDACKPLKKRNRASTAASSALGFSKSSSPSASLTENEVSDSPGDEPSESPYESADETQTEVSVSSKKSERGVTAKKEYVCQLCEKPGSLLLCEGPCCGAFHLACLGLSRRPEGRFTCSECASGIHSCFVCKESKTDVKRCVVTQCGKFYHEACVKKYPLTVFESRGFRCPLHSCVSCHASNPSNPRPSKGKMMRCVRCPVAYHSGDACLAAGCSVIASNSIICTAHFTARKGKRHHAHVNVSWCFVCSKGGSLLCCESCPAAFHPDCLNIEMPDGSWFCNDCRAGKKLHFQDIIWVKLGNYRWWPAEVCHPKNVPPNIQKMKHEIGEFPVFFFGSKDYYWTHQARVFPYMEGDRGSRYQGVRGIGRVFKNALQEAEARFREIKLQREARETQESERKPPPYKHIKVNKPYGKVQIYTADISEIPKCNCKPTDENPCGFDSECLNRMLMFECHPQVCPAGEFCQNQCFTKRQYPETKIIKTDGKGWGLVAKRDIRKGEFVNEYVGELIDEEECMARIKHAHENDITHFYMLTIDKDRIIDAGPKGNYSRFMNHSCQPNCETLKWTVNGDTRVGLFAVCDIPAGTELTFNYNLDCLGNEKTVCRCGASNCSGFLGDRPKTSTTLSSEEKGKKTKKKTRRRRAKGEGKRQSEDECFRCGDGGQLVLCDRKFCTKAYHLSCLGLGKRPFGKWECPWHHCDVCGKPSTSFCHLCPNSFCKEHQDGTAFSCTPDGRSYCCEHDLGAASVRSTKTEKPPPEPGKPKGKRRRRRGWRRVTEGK
Xi reactivation = X-chromosome reactivation activator | XiGFP mouse fibroblasts, % GFP-positive cells imaging, 3 d; cells co-treated with 5-aza-dC sensitizer; scaled so ellipticine positive control = 100% | activation, % at 7.58 µM | actives 0.055% (n = 360,000) | AID 743238;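 active means mean normalized replicate activation at least 10% and every replicate at or above 10%; inconclusive means only one of the two criteria met; inactive means mean below 10% and not all replicates reach 10%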;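 further: 0% = median of on-plate neutral control wells and 100% = ellipticine 6 µM median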
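Material: XiGFP fibroblasts, SV40-immortalized. Buffer or medium: DMEM plus 5-aza-dC sensitizer. Compound: single concentration per compound, delivered by pin transfer. Times: 3 days compound exposure. Controls: ellipticine 6 µM.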
CASP6 VEID inh = blocks human caspase-6 cleavage activity; inhibition, % at 12.5 µM; AID 686996; purified caspase-6, Z-VEID-R110 cleavage fluorescence; actives 0.53% (n = 350,000);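 active means mean inhibition across replicates at least about 35%, with every replicate also reaching that limit, limit read from the data; inconclusive means only one of the two criteria met; inactive means neither criterion met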;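 further: 0% = median of neutral control wells and 100% = no fluorescence left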
* marks the source's active call; other numbers are inactive results; ? = inconclusive; / = not tested or not shown. Sampled rows, rich in hits. Any-hit rate of the full collection: about 3%.

SMILES	Wnt act	MITF TRPM1 HTS	esBAF inh	NSD2 HMT inh	Xi reactivation	CASP6 VEID inh
O=C(Nc1cccc(F)c1)N1CCC(c2ccccc2)CC1	7.1	66.2	39.6	-2.6	0.1	-4.3
Cc1cc(/C=C2\SC(=S)N(Cc3ccco3)C2=O)c(C)n1-c1cccnc1	/	/	43.4*	22.9	/	/
COc1cc2c(cc1NC(=O)c1ccco1)CCCC2	12.4	40.4	76.4*	-0.4	/	-2.2
Cc1cc(C)c(NC(=O)C2C3/C=C\CCCCC32)c(C)c1 (centres undefined)	-1.0	/	0.6	0.6	/	/
CCn1c(=NC(=O)c2ccco2)sc2cccc(F)c21	27.8	19.6	69.8*	/	-0.1	-1.0
C[C@@H]1CN([C@H](C)CO)C(=O)c2cc(C#CC3CC3)cnc2O[C@@H]1CN(C)C(=O)c1ccncc1	/	/	/	/	0.3	/
O=C(NC1CCCC1)c1cccc2c1C(=O)c1ccc(/C=C/c3ccccc3)cc1S2(=O)=O	0.9	-25.0	6.7	/	14.0*	-2.6
CO[C@@H]1CN(C)C(=O)c2cc(NC(=O)c3cnccn3)ccc2OC[C@@H](C)N(CCc2ccccc2)C[C@H]1C	/	/	4.3	/	0.6	1.9
Cc1cccc(C2Nc3ccccc3C(=O)N2CCc2ccccc2)n1 (centres undefined)	5.5	26.3	?	-3.5	/	-4.3
O=c1[nH]c(CSc2ccccn2)nc2ccccc12	31.0*	58.9	/	1.4	0.0	-0.4
NC(=O)c1sc2nc3c(cc2c1N)CCCCCC3	6.6	73.5	45.8*	1.1	?	3.4
CO[C@H](CN(C)C(=O)c1ccc2c(c1)OCO2)[C@@H](C)CN([C@@H](C)CO)S(=O)(=O)c1ccccc1	/	/	7.9	/	0.1	0.8
OC[C@@H]1[C@H](c2ccc(/C=C/c3ccccc3)cc2)[C@@H]2CN(Cc3ccncc3)CCCCN12	/	/	22.8	/	-0.1	-0.2
COc1ccc2c3c([nH]c2c1)[C@H](CO)N(C(=O)c1ccccc1)CC31CCN(C(=O)Nc2cccc(F)c2)CC1	/	/	/	/	0.3	/
O=C1CSC(c2ccccc2)N1c1ccc(-c2ccccc2)cc1 (centres undefined)	/	/	/	/	/	3.4
CCCCOc1ccc(C(=O)Nc2cccc(C)n2)cc1	/	102.5*	20.7	-1.4	/	/
C/C(=N\OC(=O)c1ccc(Cl)cc1)c1sc(-c2ccccc2)nc1C	/	50.2	/	1.8	/	/
Cc1cccc(C(=O)OCC(=O)NCc2ccco2)c1	1.2	11.8	0.1	0.1	0.0	2.6
Cn1cccc1C(=O)OCC(=O)Nc1ccc2c(c1)OCO2	6.6	1.5	/	1.8	0.0	-2.2
COc1ccc2c3c(n(C)c2c1)[C@@H](CO)N(C(=O)c1ccncc1)CC31CCN(S(C)(=O)=O)CC1	/	/	/	/	0.0	2.1
O=C(CCc1ccccc1)Nc1cccc([N+](=O)[O-])c1	0.1	7.5	8.4	13.2	0.3	-0.8
O=C(N/N=C/c1ccc2nccnc2c1)c1ccccc1O	37.6*	/	/	/	1.4	-1.7
Cc1cc(Cl)c2oc(C(=O)NCCC3CCCCO3)c(C)c2c1 (centres undefined)	24.7	95.3*	?	-6.0	-0.1	-0.7
O=c1cnn(-c2ccc(Cl)cc2Cl)c(-c2ccccc2)c1	/	-2.3	48.7*	-2.6	/	/
CCC(C)c1ccc(NC(=O)c2cccnc2)cc1 (centres undefined)	/	89.0*	50.3*	-1.7	/	/
SMILES	Wnt act	MITF TRPM1 HTS	esBAF inh	NSD2 HMT inh	Xi reactivation	CASP6 VEID inh
NC(=O)C1CCN(c2nc(-c3ccccc3F)cs2)CC1	?	87.9*	38.1	/	0.1	/
CN(C)c1ccc(C(CN)c2c[nH]c3ccccc23)cc1 (centres undefined)	-8.0	14.8	39.4*	4.8	0.1	0.1
Cc1noc(C)c1S(=O)(=O)N(C)C[C@@H]1OCCCC[C@@H](C)Oc2ccc(NS(=O)(=O)c3ccc(F)cc3)cc2C(=O)N([C@@H](C)CO)C[C@H]1C	/	/	0.0	/	0.0	/
CO[C@H]1CN(C)C(=O)c2cc(NC(=O)C3CCC3)ccc2OC[C@@H](C)N(C(=O)NC(C)C)C[C@H]1C	/	/	2.5	/	-0.6	1.5
Cc1ccccc1C(=O)c1cccn1CC(=O)NCc1ccccc1Cl	8.5	57.2	56.7*	2.5	0.0	-2.7
Cc1cc2oc(C(=O)Nc3cccnc3)c(C)c2cc1C	9.7	77.2	77.8*	/	0.3	-3.5
